# Screening data as filed in PubChem BioAssay.
# Rin1-Abl PPI inh = human Rin1-Abl interaction inhibition | hit rate 0.4% among 360,000 | inhibition, % at 7.35 µM | TR-FRET Rin1/Abl binding, biochemical | AID 588664 | P00519+Q13671; in the data active = inhibition above about 5%, passing the limit was not always enough
# T cell HTS = modulates CD8 T cell binding to vesicles | 2C CD8+ T cell-vesicle binding, flow cytometry; active compounds read low | response (vesicle binding), % at 7 µM | hit rate 0.068% among 330,000 | AID 2052;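 active = response, share of CD8 T cells binding vesicles, and their 90th percentile fluorescence all below set limits, cut at about 80% in these data, passing the limit was not always enough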;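 note: values below 100% mean blocked vesicle binding to the CD8+ T cells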
#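 Assay system: 2C TCR transgenic mouse naive CD8+ T cells, MACS-purified | Read-out: CD8+ gate FL2 mean fluorescence as % of same-row positive control | Signal: High-throughput flow cytometry with anti-B7-1 and anti-CD8 staining | Timing: Binding step 1.5 h, 37 °C, antibody labelling 20 min, ice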
# Myeloid diff 2 = compounds promoting myeloid differentiation. ER-HoxA9 myeloid progenitors, lysozyme-GFP differentiation, flow cytometry. calls only at 10 µM. hit rate 1% among 360,000;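 active = normalized GFP-positive differentiation at or above the plate's own cutoff, the solvent-only control mean plus 3 SD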;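 note: cells exposed to compound for four days before flow analysis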
# SKN-1 block = inhibitors of C. elegans SKN-1; C. elegans VP596 Pgst-4::GFP/RFP ratio, acrylamide-induced, 24 h; inhibition, % at 21.8 µM; hit rate 0.49% among 360,000;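 active = interference check ratio from 0.5 to 1.5 plus GFP to RFP signal ratio inhibition reaching or exceeding a fixed threshold, cut at about 30% in these data, passing the limit was not always enough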
# GRK2 inh = blocks RNA aptamer binding to human GRK2; hit rate 0.59% among 330,000; inhibition of aptamer binding, % at 10 µM; P25098; bead flow cytometry, FAM-aptamer displacement from GRK2;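 active = inhibition of aptamer binding above 40%, roughly 3 SD of noise, on plates passing a quality check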;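 note: median bead fluorescence of bound FAM aptamer so fluorescent compounds give negative values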
# Target sequence (P25098 whole entry, looked up): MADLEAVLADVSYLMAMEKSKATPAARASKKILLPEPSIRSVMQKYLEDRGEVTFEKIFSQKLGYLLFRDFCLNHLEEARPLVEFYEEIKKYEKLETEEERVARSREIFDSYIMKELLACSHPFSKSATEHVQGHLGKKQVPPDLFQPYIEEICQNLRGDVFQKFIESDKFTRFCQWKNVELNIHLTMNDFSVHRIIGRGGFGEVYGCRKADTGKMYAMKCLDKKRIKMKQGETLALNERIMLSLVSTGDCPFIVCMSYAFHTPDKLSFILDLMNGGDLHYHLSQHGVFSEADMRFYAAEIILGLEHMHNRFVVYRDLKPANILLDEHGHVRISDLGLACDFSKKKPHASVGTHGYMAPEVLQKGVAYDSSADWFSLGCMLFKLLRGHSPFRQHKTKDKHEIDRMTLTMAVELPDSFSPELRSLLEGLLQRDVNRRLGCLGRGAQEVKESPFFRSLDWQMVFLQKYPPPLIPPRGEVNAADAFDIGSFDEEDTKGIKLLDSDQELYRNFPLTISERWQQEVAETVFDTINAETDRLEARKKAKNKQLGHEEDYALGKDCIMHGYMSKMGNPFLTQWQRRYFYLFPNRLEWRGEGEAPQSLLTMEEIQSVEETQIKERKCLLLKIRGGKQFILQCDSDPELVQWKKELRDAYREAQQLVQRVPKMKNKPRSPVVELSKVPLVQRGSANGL
# Rce1 inh = blocks yeast Ras-converting enzyme. yeast membranes, quenched prenylated peptide cleavage fluorescence. calls only. hit rate 0.27% among 290,000. AID 2563;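 active = fall in fluorescence gain of 50% or more versus controls, with final raw signal at or below 3038400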;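 note: plate controls were neutral control wells for no effect and wells lacking membranes for full effect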
# Myeloid diff CP1 = promotes myeloid progenitor differentiation; hit rate 2% among 2,300; calls only; shares compounds with Myeloid diff 2; ER-HoxA9 myeloid progenitors, GFP/Mac1 double-positive flow;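 active = share of green or green-and-red cells above 9 and 9% in run 1 or 4 and 3% in run 2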
# GFP autofluor = flagged as fluorescent in myeloid differentiation counter-screen. shares compounds with Myeloid diff 2. ER-HoxA9 myeloid progenitors, no estrogen, GFP autofluorescence flow cytometry; vehicle wells 0%, positive control 100%. fluorescence response, % (concentration not given with the values). hit rate 7.4% among 2,300;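 active = over 5% cells positive for green fluorescent reporter, or over 2% positive for both it and APC stain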;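 note: range taken on the double positive population between DMSO and positive control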
# * hit, by the source's call; i = inactive; · = no result shown; + = active, no number. Most compounds without a hit are left out; they make up all but 2.6% or so of the library.
SMILES,Rin1-Abl PPI inh,T cell HTS,Myeloid diff 2,SKN-1 block,GRK2 inh,Rce1 inh,Myeloid diff CP1,GFP autofluor
CC(C)C/C(O)=C/c1nc2cc(Cl)ccc2oc1=O,2,89,i,-2,0,i,i,1
Cc1ccc(-c2cc(-c3ccc(Cl)cc3)c(C#N)c(N)n2)o1,-1,374,i,-3,0,i,·,·
Oc1ccc(Br)cc1CNc1cnc2ccccc2c1,3,295,i,-3,0,i,·,·
COc1cccc(CN2CCN(S(=O)(=O)c3ccc(NC(C)=O)cc3)CC2)c1OC,5,461,i,11,0,i,·,·
CC(=O)Nc1ccc(NC(=O)C(NC(=O)c2ccc(Cl)cc2)C(C)C)cc1 (centres undefined),-2,·,i,0,·,·,·,·
COc1ccc(-c2oc3ccc(N4CCOCC4)cc3c2C#CCO)cc1,3,931,i,15,0,i,·,·
Cn1c(=O)c2cc(S(=O)(=O)NCCC(=O)NCCC3=CCCCC3)ccc2n(C)c1=O,-1,445,+,3,2,i,i,1
CCC1Oc2ccccc2C(=O)N(CC(=O)c2ccc3c(c2)OCCO3)C1=O (centres undefined),-2,271,i,5,0,i,·,·
Cc1ccc(-c2cc(C(F)(F)F)c(C#N)c(SCCC#N)n2)o1,0,759,i,7,0,i,i,0
CCC(c1nnc(SCC(=O)NC23CC4CC(CC(C4)C2)C3)o1)N(C)C (centres undefined),2,200,+,-8,0,·,i,0
Cc1ccc(OCc2nnc(SCc3nc4ccccc4[nH]3)n2Cc2ccco2)cc1,-1,265,+,6,0,i,+,0
O=C(c1ccc2c(c1)OCO2)N1CCCc2ccccc21,-4,306,i,8,5,i,·,·
COc1ccc(NC(=O)CNc2cc(S(=O)(=O)N3CCOCC3)ccc2NCC2CCCO2)cc1 (centres undefined),-3,167,i,12,1,i,·,·
c1ccc(Cc2nn3c(Cn4nnc5ccccc54)nnc3s2)cc1,-2,400,i,18,0,i,i,0
CCC[C@H]1CC(=O)C=C(c2ccc(OC)cc2)ON1C(=O)OC(C)(C)C,-1,·,i,-17,·,·,i,0
O=C1c2cccc3c2C2(O)c4c1cccc4C(=O)c1cccc(c12)C3=O,0,·,i,-7,·,·,·,·
O=C(O)c1ccc(-n2cccc2/C=C2/NC(=O)N(c3cccc(Cl)c3)C2=O)cc1,1,·,+,1,·,·,i,0
COc1cc2c(cc1OC)CN(C(=O)CCOc1ccccc1)CC2,-1,306,i,-4,0,i,·,·
CCOC(=O)c1[nH]c(C)c(C(=O)OCC)c1C,-1,740,i,15,0,i,·,·
NC(=O)NCCc1ccccc1,2,556,i,9,3,i,·,·
COc1ccc(C(=O)C[n+]2cccc3cc(C)ccc32)cc1,1,247,i,7,3,i,i,42*
CC(=O)Cc1cc(=O)c2c(C)cc(O)c(C3OC(CO)C(O)C(O)C3O)c2o1 (centres undefined),-2,288,i,-6,1,i,i,0
CCOc1ccc(N=Nc2ccc(O)c3ncccc23)cc1,2,178,·,-7,4,i,·,·
Cc1ccc(C)c(C(=O)CN2C(=O)NC3(CCCCCC3)C2=O)c1,2,·,i,8,·,·,·,·
N#CCSc1ccccc1NC(=O)COC(=O)CCNC(=O)c1ccc([N+](=O)[O-])cc1,6,·,+,17,·,·,i,41*
SMILES,Rin1-Abl PPI inh,T cell HTS,Myeloid diff 2,SKN-1 block,GRK2 inh,Rce1 inh,Myeloid diff CP1,GFP autofluor
Cc1ccc(S(=O)(=O)N2CCCCC2CCNC(=O)C(=O)NCc2cccnc2)cc1 (centres undefined),1,403,+,9,0,i,i,0
C=CCn1c(N2CCN(c3ccc(OC)cc3)CC2)nc2c1c(=O)[nH]c(=O)n2C,0,238,i,-4,3,i,i,0
CCCCCNc1nc2sc3c(c2c(=O)n1-c1cccc(Cl)c1)CCN(C)C3,-2,419,+,2,0,i,i,1
COc1cc(CCC(=O)Nc2ccc(S(=O)(=O)NC3=NCCCCC3)cc2)cc(OC)c1OC,5,323,i,6,2,i,i,0
Cn1c(SCC(=O)c2ccccc2)nnc1C1CC1,-2,149,i,8,1,i,·,·
O=C(/C=C/c1ccccc1)C1C(=O)c2ccccc2C1=O,-2,163,i,-9,1,i,·,·
CCCCNC(=O)C1CCN(Cc2ccc(OCc3ccccc3)cc2)CC1,6,401,i,-6,0,i,·,·
O=C(O)C(c1ccccc1)N1C(=O)/C(=C\c2ccc(-c3ccc(Br)cc3)o2)SC1=S (centres undefined),2,·,+,-5,·,i,i,26*
COc1ccc(F)cc1CSc1nnnn1-c1ccc(O)cc1,1,198,i,-1,0,i,·,·
CSc1ncnc2c1ncn2CCCNCCCN1CCCC1=O,2,·,+,0,·,·,i,1
O=C(Nc1nc(-c2ccc(Cl)cc2)cs1)C1=COCCO1,-1,283,i,21,4,i,i,0
COc1ccc(-n2nnnc2C(c2ccnc3ccccc23)N2CCN(C/C=C/c3ccccc3)CC2)cc1 (centres undefined),2,·,+,3,·,·,i,1
CC1(C)CC2(OC2c2ccccc2)C(=O)c2ccccc21 (centres undefined),2,·,i,-15,·,·,·,·
COc1cc(C(C)=O)ccc1OCC(=O)N(CCC1=CCCCC1)c1c(N)n(Cc2ccccc2)c(=O)[nH]c1=O,1,163,i,-10,1,i,·,·
CC(C)CNC(=O)c1ccccc1SCC(=O)NC12CC3CC(CC(C3)C1)C2,1,274,+,6,0,i,i,4
CCCCN(C)Cc1cc(=O)oc2ccc3ccccc3c12,-2,713,i,-2,1,i,·,·
CCCNC(=O)N[C@H]1CC[C@@H](CCn2cc(-c3cccc(F)c3)nn2)O[C@@H]1CO,·,·,+,7,·,·,i,0
Cc1ccc(NC(=O)c2ncn(CCCN(CCCn3cnc(C(=O)Nc4ccc(C)c(C)c4)n3)Cc3ccc4[nH]ccc4c3)n2)cc1C,4,·,i,10,·,·,·,·
